Measurements as given in ChEMBL document CHEMBL1154444, “2,3,5-Substituted tetrahydrofurans: COX-2 inhibitory activities of 5-hydroxymethyl-/carboxyl-2,3-diaryl-tetrahydro-furan-3-ols” (Eur J Med Chem, 2008).

Key:
[1] = target: Prostaglandin G/H synthase 1 (Ovis aries) (UniProt P05979)
[2] = target: Prostaglandin G/H synthase 2 (Ovis aries) (UniProt P79208)
[3] = target: Prostaglandin G/H synthase 2 (Ovis aries) (UniProt P79208); conditions: at 1 µM
[4] = Selectivity ratio of IC50 for COX1 to IC50 for COX2
Summary of the method: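 Ovine COX-1 and COX-2 inhibitor screening kit. Reaction started with arachidonic acid and quenched with 1 M HCl. PGH2 reduced to PGF2α by SnCl2, then quantified by prostaglandin antiserum immunoassay read at 405 nm. Heat-inactivated enzymes (boiling water, 3 min) served as background. Compounds tested in duplicate. Selectivity taken as IC50(COX-1)/IC50(COX-2).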

[5] = target: Prostaglandin G/H synthase 1 (Ovis aries) (UniProt P05979); conditions: at 1 µM
PC-3 [6] = test: Anticancer activity against human PC3 cells; assay type: functional
[7] = Partition coefficient, log P of the compound; assay type: physicochemical; conditions: octanol/water
Summary of the method: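 Calculated rather than measured, as one of several physico-chemical descriptors used in quantitative structure–activity correlation with COX-2 inhibition.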

[8] = target: Prostaglandin G/H synthase 2 (Ovis aries) (UniProt P79208); conditions: at 10 µM
SN12C = test: Anticancer activity against human SN12C cells at 10 uM; assay type: functional
Summary of the method: (§1)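 Tested at NIH in the standard 59-human-tumor-cell-line panel, at five concentrations from 10^-4 to 10^-8 M. Read-out is percent growth inhibition of the named cell line at 10^-5 M.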

PC-3 [9] = test: Anticancer activity against human PC3 cells at 1 uM; assay type: functional
NCI-H522 = test: Anticancer activity against human NCI-H522 cells at 10 uM; assay type: functional
Summary of the method: as §1

Prostaglandin G/H synthase 1 (Ovis aries), sequence (P05979 whole entry, looked up): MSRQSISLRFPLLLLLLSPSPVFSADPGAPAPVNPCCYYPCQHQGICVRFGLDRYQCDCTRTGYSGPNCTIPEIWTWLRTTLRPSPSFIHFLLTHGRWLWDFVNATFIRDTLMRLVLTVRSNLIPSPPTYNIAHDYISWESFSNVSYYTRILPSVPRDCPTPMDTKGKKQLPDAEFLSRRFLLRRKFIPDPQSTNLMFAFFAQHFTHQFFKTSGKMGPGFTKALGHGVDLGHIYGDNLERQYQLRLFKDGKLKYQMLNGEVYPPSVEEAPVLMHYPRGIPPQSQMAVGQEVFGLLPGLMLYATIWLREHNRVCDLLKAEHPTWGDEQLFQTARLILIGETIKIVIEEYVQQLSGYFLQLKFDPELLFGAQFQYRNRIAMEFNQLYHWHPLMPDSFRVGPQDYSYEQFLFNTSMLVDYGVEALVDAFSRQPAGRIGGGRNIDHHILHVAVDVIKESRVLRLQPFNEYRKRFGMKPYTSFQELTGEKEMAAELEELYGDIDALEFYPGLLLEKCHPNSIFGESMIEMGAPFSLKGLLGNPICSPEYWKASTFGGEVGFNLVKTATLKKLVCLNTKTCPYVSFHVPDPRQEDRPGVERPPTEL
Prostaglandin G/H synthase 2 (Ovis aries), sequence (P79208 whole entry, looked up): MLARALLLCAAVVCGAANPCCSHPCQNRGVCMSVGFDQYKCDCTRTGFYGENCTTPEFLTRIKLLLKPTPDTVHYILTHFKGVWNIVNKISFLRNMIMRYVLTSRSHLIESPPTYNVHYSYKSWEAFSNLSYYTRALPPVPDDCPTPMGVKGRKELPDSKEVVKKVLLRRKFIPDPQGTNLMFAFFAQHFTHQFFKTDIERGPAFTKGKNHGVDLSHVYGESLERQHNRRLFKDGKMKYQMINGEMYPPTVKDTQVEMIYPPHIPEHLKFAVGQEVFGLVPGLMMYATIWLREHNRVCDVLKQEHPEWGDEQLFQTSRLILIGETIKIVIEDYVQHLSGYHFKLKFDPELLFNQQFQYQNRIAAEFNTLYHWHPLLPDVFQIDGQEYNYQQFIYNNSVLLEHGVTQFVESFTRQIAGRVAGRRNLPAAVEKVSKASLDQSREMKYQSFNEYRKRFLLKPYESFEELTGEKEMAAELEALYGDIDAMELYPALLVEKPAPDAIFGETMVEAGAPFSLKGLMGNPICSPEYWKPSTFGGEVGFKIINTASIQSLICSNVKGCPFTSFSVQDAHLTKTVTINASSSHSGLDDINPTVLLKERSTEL

Row | IC50 [1] [µM] | IC50 [2] [µM] | inhibition [3] [%] | Ratio IC50 [4] | inhibition [5] [%] | GI50 (PC-3 [6]) [µM] | logP [7] | inhibition [8] [%] | Structure (SMILES) | inhibition at 10 µM (SN12C) [%] | inhibition at 1 µM (PC-3 [9]) [%] | inhibition at 10 µM (NCI-H522) [%]
1 | < 10 | 3 | 43 | < 3.3 | 56 | 19.9 | 3.54 | 68 | OC[C@H]1C[C@](O)(c2ccc(Cl)cc2)[C@@H](c2ccc(Cl)cc2)O1 | – | – | –
2 | > 10 | < 1 | 68 | > 10 | -1.15 | – | 2.61 | 69 | O=C(O)[C@H]1C[C@](O)(c2ccccc2)[C@@H](c2ccccc2)O1 (relative stereo) | – | – | –
3 | > 10 | 3.2 | 37 | > 3.1 | 30 | – | 2.89 | 90 | O=C(O)[C@H]1C[C@](O)(c2ccc(F)cc2)[C@@H](c2ccc(F)cc2)O1 (relative stereo) | 60 | – | –
4 | > 10 | < 1 | 65 | > 10 | 22 | 93.3 | 2 | 67 | COc1ccc([C@H]2O[C@@H](CO)C[C@]2(O)c2ccc(OC)cc2)cc1 | – | – | –
5 | – | – | – | – | – | 47 | – | – | Cc1ccc(-c2cc(C(F)(F)F)nn2-c2ccc(S(N)(=O)=O)cc2)cc1 [CELECOXIB] | – | – | –
6 | > 10 | 5.1 | 28 | > 1.96 | 2.8 | – | 2.5 | 77 | OC[C@H]1C[C@](O)(c2ccccc2)[C@@H](c2ccccc2)O1 | – | – | –
7 | – | – | – | – | – | – | – | – | CS(=O)(=O)c1ccc(C2=C(c3ccccc3)C(=O)OC2)cc1 [ROFECOXIB] | – | 15 | –
8 | < 10 | 3.8 | 30 | < 2.6 | 55 | – | 3.65 | 94 | O=C(O)[C@H]1C[C@](O)(c2ccc(Cl)cc2)[C@@H](c2ccc(Cl)cc2)O1 (relative stereo) | – | – | –
9 | < 10 | 6.5 | 40 | < 1.5 | 55 | 100 | 0.792 | 57 | CS(=O)(=O)c1ccc([C@H]2O[C@@H](CO)C[C@]2(O)c2ccc(S(C)(=O)=O)cc2)cc1 | – | – | –
10 | < 10 | < 1 | 67 | – | 73 | 22 | 3.54 | 68 | OC[C@H]1C[C@](O)(c2ccccc2Cl)[C@@H](c2ccccc2Cl)O1 | – | – | –
11 | > 10 | < 1 | 88 | > 10 | 22 | 95 | 2.78 | 82 | OC[C@H]1C[C@](O)(c2ccc(F)cc2)[C@@H](c2ccc(F)cc2)O1 | – | – | –
12 | > 10 | 3.5 | 37 | > 2.8 | 34 | – | 3.65 | 82 | O=C(O)[C@H]1C[C@](O)(c2ccccc2Cl)[C@@H](c2ccccc2Cl)O1 (relative stereo) | – | – | 72
